Reference: ChEMBL document CHEMBL4311956, “A Qualified Success: Discovery of a New Series of ATAD2 Bromodomain Inhibitors with a Novel Binding Mode Using High-Throughput Screening and Hit Qualification” (J Med Chem, 2019)
The source made the active and inactive calls.

Key:
[1] = target: T1, ATPase family AAA domain-containing protein 2 (Homo sapiens) (UniProt Q6PL18); test: Displacement of SGRG-K(Ac)-GG-K(Ac)-GLG-K(Ac)-GGAKRHRKV-biotin) from His6/FLAG-tagged TEV fused ATAD2 bromodomain (981 to 1121 residues) (unknown origin) expressed in Escherichia coli BL21(DE3) cells up to 10 uM after 30 mins by TR-FRET assay
T1 sequence (whole entry): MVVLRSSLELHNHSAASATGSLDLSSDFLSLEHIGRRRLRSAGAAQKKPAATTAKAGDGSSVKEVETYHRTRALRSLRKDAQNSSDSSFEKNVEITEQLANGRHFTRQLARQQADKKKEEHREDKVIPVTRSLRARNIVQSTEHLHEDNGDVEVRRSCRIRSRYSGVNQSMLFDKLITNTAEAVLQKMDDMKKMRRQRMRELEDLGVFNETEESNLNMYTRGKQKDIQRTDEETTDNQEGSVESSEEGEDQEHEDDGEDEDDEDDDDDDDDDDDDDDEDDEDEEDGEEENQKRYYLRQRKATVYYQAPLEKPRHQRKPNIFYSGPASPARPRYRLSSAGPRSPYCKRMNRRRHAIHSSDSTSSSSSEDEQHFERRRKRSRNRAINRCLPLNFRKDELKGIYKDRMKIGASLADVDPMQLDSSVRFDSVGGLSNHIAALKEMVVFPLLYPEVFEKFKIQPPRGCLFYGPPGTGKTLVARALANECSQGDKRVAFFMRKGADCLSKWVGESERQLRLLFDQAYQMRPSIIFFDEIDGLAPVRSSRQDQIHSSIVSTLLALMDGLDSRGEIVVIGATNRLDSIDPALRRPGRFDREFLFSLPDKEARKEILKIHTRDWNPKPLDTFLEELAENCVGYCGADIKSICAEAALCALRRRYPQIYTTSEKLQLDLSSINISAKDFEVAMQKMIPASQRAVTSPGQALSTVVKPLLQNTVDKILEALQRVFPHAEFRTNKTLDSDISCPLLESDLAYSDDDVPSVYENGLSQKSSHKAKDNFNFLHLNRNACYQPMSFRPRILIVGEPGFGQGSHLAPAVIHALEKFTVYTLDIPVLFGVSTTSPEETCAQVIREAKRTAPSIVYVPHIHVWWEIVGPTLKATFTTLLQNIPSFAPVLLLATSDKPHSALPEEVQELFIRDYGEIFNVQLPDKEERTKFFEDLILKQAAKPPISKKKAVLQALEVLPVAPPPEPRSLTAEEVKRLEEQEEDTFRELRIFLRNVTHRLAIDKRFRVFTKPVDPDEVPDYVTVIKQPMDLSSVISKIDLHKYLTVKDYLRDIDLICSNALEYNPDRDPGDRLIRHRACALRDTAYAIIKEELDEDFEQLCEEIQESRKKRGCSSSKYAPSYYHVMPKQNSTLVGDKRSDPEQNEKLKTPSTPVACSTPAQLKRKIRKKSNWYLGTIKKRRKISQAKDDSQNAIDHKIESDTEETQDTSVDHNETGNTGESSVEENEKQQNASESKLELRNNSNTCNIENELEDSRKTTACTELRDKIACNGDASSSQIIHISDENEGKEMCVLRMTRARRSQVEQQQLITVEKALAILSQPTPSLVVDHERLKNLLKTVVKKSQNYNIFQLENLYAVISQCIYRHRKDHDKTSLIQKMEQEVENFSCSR

[2] = target: T1, ATPase family AAA domain-containing protein 2 (Homo sapiens); test: Binding affinity to 15N-labelled ATAD2 (981 to 1108 residues) (unknown origin) at 100 uM by 1H-15N HSQC NMR analysis
Procedure, shortened: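 15N–1H HSQC spectra of labelled ATAD2 bromodomain recorded with and without compound at 100 μM. Binding is judged from spectral changes.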

[3] = target: T2, ATPase family AAA domain-containing protein 2 (Homo sapiens, UniProt Q6PL18); test: Displacement of biotinylated H4 peptide from His6/FLAG-tagged TEV fused ATAD2 bromodomain (950 to 1148 residues) (unknown origin) expressed in Escherichia coli BL21(DE3) cells after 30 mins by TR-FRET assay
T2 sequence (Q6PL18 whole entry): T1 sequence (whole entry)
Procedure, shortened: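 TR-FRET acetylated-peptide displacement assay using 6H-Flag-tev ATAD2(950–1148). Used for the HTS: single-concentration primary screen with digital plate-pattern correction, then replated duplicate retest and dose–response. A curve-fit cutoff of IC50 > 30 μM applies.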

[4] = target: T2, ATPase family AAA domain-containing protein 2; test: Binding affinity to human partial length ATAD2A (Q981 to R1108 residues) expressed in Escherichia coli BL21(DE3) cells after 1 hr by competitive binding assay
[5] = target: T2, ATPase family AAA domain-containing protein 2; test: Displacement of Alexa Fluor 488 labelled ligand from ATAD2 bromodomain (981 to 1121 residues) (unknown origin) expressed in Escherichia coli BL21(DE3) cells after 30 mins by TR-FRET assay
[6] = target: Bromodomain-containing protein 4 (Homo sapiens, UniProt O60885, Y97A); test: Displacement of Alexa Fluor 647 labelled ligand from His6-tagged BRD4 BD2 (1 to 477 residues)/BD1 Y97A mutant (unknown origin) after 30 mins by TR-FRET assay
Procedure, shortened: (§1)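 BET selectivity by TR-FRET fluoroligand displacement. Uses tandem BET bromodomain constructs carrying a mutation in the non-assayed bromodomain.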

[7] = target: Bromodomain-containing protein 4 (Homo sapiens, UniProt O60885, Y390A); test: Displacement of Alexa Fluor 647 labelled ligand from His6-tagged BRD4 BD1 (1 to 477 residues)/BD2 Y390A mutant (unknown origin) after 30 mins by TR-FRET assay; procedure, shortened: as §1

In the case of `CN1CCN(c2nc(C(=O)c3ccccc3)c3cnn(C)c3n2)CC1`, the Activity [1] is reported as “inactive”, the Activity [2] is reported as “inactive” and the IC50 [3] is reported as 0.03 µM.

Compound `CCOC(=O)Nc1cc(-c2ccc(C)c(NS(C)(=O)=O)c2)nn2c(C)nnc12` has a Kd [4] of 44 µM.

Compound `CC1CCCN(S(=O)(=O)c2cc(NC(=O)CN3C(=O)CNC3=O)ccc2Br)C1` (configuration not stated) has an IC50 [5] of 0.631 µM, an IC50 [6] of 31.6 µM and an IC50 [7] of over 50.1 µM.
